Results as given in ChEMBL document CHEMBL4689842, “EUbOPEN Chemogenomics Library wave 1” (2021).

Test system: Fibroblast
Assay: Multiplex assay against human fibroblast
Assay type: toxicity, cell-based
Method in brief: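 Four dyes were applied at seeding to live cells: Hoechst33342, BioTracker Green Microtubule Cytoskeleton Dye, MitoTracker Red and Annexin V Alexa Fluor 680. Imaging after compound addition used a CQ1 microscope at 37°C and 5% CO2. CellPathfinder machine-learning gating then sorted cells into Hoechst high-intensity objects or normal cells, normal cells into healthy, pyknosed or fragmented nuclei, and pyknosed cells into mitotic or apoptotic, with tubulin, mitochondrial-mass and membrane-permeability phenotypes given as per cents of healthy-nucleus cells.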

[1] = 12 h, 1 µM, compound concentration 1 uM, replicate 1
[2] = 12 h, 1 µM, compound concentration 1 uM, replicate 2
[3] = 12 h, 10 µM, compound concentration 10 uM, replicate 1
[4] = 12 h, 10 µM, compound concentration 10 uM, replicate 2
[5] = 24 h, 1 µM, compound concentration 1 uM, replicate 1
[6] = 24 h, 1 µM, compound concentration 1 uM, replicate 2
[7] = 24 h, 10 µM, compound concentration 10 uM, replicate 1
[8] = 24 h, 10 µM, compound concentration 10 uM, replicate 2
[9] = 48 h, 1 µM, compound concentration 1 uM, replicate 1
[10] = 48 h, 1 µM, compound concentration 1 uM, replicate 2
[11] = 48 h, 10 µM, compound concentration 10 uM, replicate 1
[12] = 48 h, 10 µM, compound concentration 10 uM, replicate 2

## CCOc1cc2ncc(C#N)c(Nc3ccc(OCc4ccccn4)c(Cl)c3)c2cc1NC(=O)/C=C/CN(C)C [NERATINIB]
[1]
  Population Apoptotic (%): 55%
  Population Fragmented Nuclei (%): 21%
  Population Healthy Nuclei (%): 37%
  Population Hoechst High Intensity Objects (%): 14%
  Population Membrane Permeable-Phenotype (%): 25%
  Population Mitochondria Different-Phenotype (%): 13%
  Population Mitotic Cells (%): 44%
  Population Normal (%): 85%
  Population Pyknosed Nuclei (%): 41%
  Population Tubulin-Different-Phenotype (%): 58%
  Total Cell Count: 134
[2]
  Population Apoptotic (%): 11%
  Population Fragmented Nuclei (%): 9%
  Population Healthy Nuclei (%): 82%
  Population Hoechst High Intensity Objects (%): 8%
  Population Membrane Permeable-Phenotype (%): 4%
  Population Mitochondria Different-Phenotype (%): 18%
  Population Mitotic Cells (%): 88%
  Population Normal (%): 91%
  Population Pyknosed Nuclei (%): 9%
  Population Tubulin-Different-Phenotype (%): 15%
  Total Cell Count: 64
[3]
  Population Apoptotic (%): 45%
  Population Fragmented Nuclei (%): 25%
  Population Healthy Nuclei (%): 44%
  Population Hoechst High Intensity Objects (%): 34%
  Population Membrane Permeable-Phenotype (%): 7%
  Population Mitochondria Different-Phenotype (%): 1%
  Population Mitotic Cells (%): 54%
  Population Normal (%): 65%
  Population Pyknosed Nuclei (%): 30%
  Population Tubulin-Different-Phenotype (%): 13%
  Total Cell Count: 621
[4]
  Population Apoptotic (%): 12%
  Population Fragmented Nuclei (%): 35%
  Population Healthy Nuclei (%): 50%
  Population Hoechst High Intensity Objects (%): 27%
  Population Mitochondria Different-Phenotype (%): 16%
  Population Mitotic Cells (%): 87%
  Population Normal (%): 72%
  Population Pyknosed Nuclei (%): 13%
  Population Tubulin-Different-Phenotype (%): 42%
  Total Cell Count: 109
[5]
  Population Apoptotic (%): 64%
  Population Fragmented Nuclei (%): 21%
  Population Healthy Nuclei (%): 40%
  Population Hoechst High Intensity Objects (%): 18%
  Population Membrane Permeable-Phenotype (%): 32%
  Population Mitochondria Different-Phenotype (%): 11%
  Population Mitotic Cells (%): 35%
  Population Normal (%): 81%
  Population Pyknosed Nuclei (%): 37%
  Population Tubulin-Different-Phenotype (%): 53%
  Total Cell Count: 129
[6]
  Population Apoptotic (%): 23%
  Population Fragmented Nuclei (%): 9%
  Population Healthy Nuclei (%): 76%
  Population Hoechst High Intensity Objects (%): 5%
  Population Membrane Permeable-Phenotype (%): 5%
  Population Mitochondria Different-Phenotype (%): 6%
  Population Mitotic Cells (%): 76%
  Population Normal (%): 94%
  Population Pyknosed Nuclei (%): 14%
  Population Tubulin-Different-Phenotype (%): 11%
  Total Cell Count: 73
[7]
  Population Apoptotic (%): 52%
  Population Fragmented Nuclei (%): 25%
  Population Healthy Nuclei (%): 48%
  Population Hoechst High Intensity Objects (%): 39%
  Population Membrane Permeable-Phenotype (%): 3%
  Population Mitochondria Different-Phenotype (%): 3%
  Population Mitotic Cells (%): 47%
  Population Normal (%): 60%
  Population Pyknosed Nuclei (%): 26%
  Population Tubulin-Different-Phenotype (%): 15%
  Total Cell Count: 651
[8]
  Population Apoptotic (%): 12%
  Population Fragmented Nuclei (%): 36%
  Population Healthy Nuclei (%): 49%
  Population Hoechst High Intensity Objects (%): 26%
  Population Membrane Permeable-Phenotype (%): 10%
  Population Mitochondria Different-Phenotype (%): 14%
  Population Mitotic Cells (%): 87%
  Population Normal (%): 73%
  Population Pyknosed Nuclei (%): 14%
  Population Tubulin-Different-Phenotype (%): 34%
  Total Cell Count: 124
[9]
  Population Apoptotic (%): 61%
  Population Fragmented Nuclei (%): 36%
  Population Healthy Nuclei (%): 45%
  Population Hoechst High Intensity Objects (%): 18%
  Population Membrane Permeable-Phenotype (%): 26%
  Population Mitochondria Different-Phenotype (%): 6%
  Population Mitotic Cells (%): 38%
  Population Normal (%): 81%
  Population Pyknosed Nuclei (%): 18%
  Population Tubulin-Different-Phenotype (%): 51%
  Total Cell Count: 122
[10]
  Population Apoptotic (%): 33%
  Population Fragmented Nuclei (%): 20%
  Population Healthy Nuclei (%): 76%
  Population Hoechst High Intensity Objects (%): 12%
  Population Membrane Permeable-Phenotype (%): 9%
  Population Mitochondria Different-Phenotype (%): 4%
  Population Mitotic Cells (%): 66%
  Population Normal (%): 87%
  Population Pyknosed Nuclei (%): 2%
  Population Tubulin-Different-Phenotype (%): 14%
  Total Cell Count: 123
[11]
  Population Apoptotic (%): 55%
  Population Fragmented Nuclei (%): 28%
  Population Healthy Nuclei (%): 42%
  Population Hoechst High Intensity Objects (%): 42%
  Population Membrane Permeable-Phenotype (%): 5%
  Population Mitochondria Different-Phenotype (%): 4%
  Population Mitotic Cells (%): 44%
  Population Normal (%): 57%
  Population Pyknosed Nuclei (%): 28%
  Population Tubulin-Different-Phenotype (%): 11%
  Total Cell Count: 626
[12]
  Population Apoptotic (%): 62%
  Population Fragmented Nuclei (%): 24%
  Population Healthy Nuclei (%): 56%
  Population Hoechst High Intensity Objects (%): 48%
  Population Membrane Permeable-Phenotype (%): 2%
  Population Mitochondria Different-Phenotype (%): 1%
  Population Mitotic Cells (%): 37%
  Population Normal (%): 51%
  Population Pyknosed Nuclei (%): 19%
  Population Tubulin-Different-Phenotype (%): 18%
  Total Cell Count: 814

## Cc1cn(-c2cc(NC(=O)c3ccc(C)c(Nc4nccc(-c5cccnc5)n4)c3)cc(C(F)(F)F)c2)cn1 [NILOTINIB]
[1]
  Population Apoptotic (%): 62%
  Population Fragmented Nuclei (%): 36%
  Population Healthy Nuclei (%): 29%
  Population Hoechst High Intensity Objects (%): 8%
  Population Membrane Permeable-Phenotype (%): 16%
  Population Mitochondria Different-Phenotype (%): 20%
  Population Mitotic Cells (%): 37%
  Population Normal (%): 91%
  Population Pyknosed Nuclei (%): 34%
  Population Tubulin-Different-Phenotype (%): 83%
  Total Cell Count: 160
[2]
  Population Apoptotic (%): 25%
  Population Fragmented Nuclei (%): 1%
  Population Healthy Nuclei (%): 86%
  Population Membrane Permeable-Phenotype (%): 1%
  Population Mitochondria Different-Phenotype (%): 18%
  Population Mitotic Cells (%): 75%
  Population Pyknosed Nuclei (%): 11%
  Population Tubulin-Different-Phenotype (%): 10%
  Total Cell Count: 66
[3]
  Population Apoptotic (%): 78%
  Population Fragmented Nuclei (%): 42%
  Population Healthy Nuclei (%): 46%
  Population Hoechst High Intensity Objects (%): 44%
  Population Membrane Permeable-Phenotype (%): 4%
  Population Mitochondria Different-Phenotype (%): 0%
  Population Mitotic Cells (%): 21%
  Population Normal (%): 55%
  Population Pyknosed Nuclei (%): 10%
  Population Tubulin-Different-Phenotype (%): 2%
  Total Cell Count: 2441
[4]
  Population Apoptotic (%): 33%
  Population Fragmented Nuclei (%): 18%
  Population Healthy Nuclei (%): 72%
  Population Hoechst High Intensity Objects (%): 7%
  Population Mitochondria Different-Phenotype (%): 61%
  Population Mitotic Cells (%): 66%
  Population Normal (%): 92%
  Population Pyknosed Nuclei (%): 9%
  Population Tubulin-Different-Phenotype (%): 63%
  Total Cell Count: 73
[5]
  Population Apoptotic (%): 56%
  Population Fragmented Nuclei (%): 32%
  Population Healthy Nuclei (%): 29%
  Population Hoechst High Intensity Objects (%): 13%
  Population Membrane Permeable-Phenotype (%): 17%
  Population Mitochondria Different-Phenotype (%): 32%
  Population Mitotic Cells (%): 43%
  Population Normal (%): 86%
  Population Pyknosed Nuclei (%): 38%
  Population Tubulin-Different-Phenotype (%): 92%
  Total Cell Count: 159
[6]
  Population Apoptotic (%): 40%
  Population Fragmented Nuclei (%): 14%
  Population Healthy Nuclei (%): 79%
  Population Hoechst High Intensity Objects (%): 5%
  Population Membrane Permeable-Phenotype (%): 2%
  Population Mitochondria Different-Phenotype (%): 20%
  Population Mitotic Cells (%): 60%
  Population Normal (%): 94%
  Population Pyknosed Nuclei (%): 5%
  Population Tubulin-Different-Phenotype (%): 12%
  Total Cell Count: 67
[7]
  Population Apoptotic (%): 77%
  Population Fragmented Nuclei (%): 45%
  Population Healthy Nuclei (%): 45%
  Population Hoechst High Intensity Objects (%): 50%
  Population Membrane Permeable-Phenotype (%): 3%
  Population Mitochondria Different-Phenotype (%): 0%
  Population Mitotic Cells (%): 22%
  Population Normal (%): 49%
  Population Pyknosed Nuclei (%): 9%
  Population Tubulin-Different-Phenotype (%): 2%
  Total Cell Count: 2873
[8]
  Population Apoptotic (%): 0%
  Population Fragmented Nuclei (%): 12%
  Population Healthy Nuclei (%): 83%
  Population Hoechst High Intensity Objects (%): 2%
  Population Membrane Permeable-Phenotype (%): 1%
  Population Mitochondria Different-Phenotype (%): 42%
  Population Mitotic Cells (%): 100%
  Population Normal (%): 97%
  Population Pyknosed Nuclei (%): 4%
  Population Tubulin-Different-Phenotype (%): 30%
  Total Cell Count: 93
[9]
  Population Apoptotic (%): 67%
  Population Fragmented Nuclei (%): 32%
  Population Healthy Nuclei (%): 40%
  Population Hoechst High Intensity Objects (%): 16%
  Population Membrane Permeable-Phenotype (%): 10%
  Population Mitochondria Different-Phenotype (%): 29%
  Population Mitotic Cells (%): 32%
  Population Normal (%): 83%
  Population Pyknosed Nuclei (%): 26%
  Population Tubulin-Different-Phenotype (%): 72%
  Total Cell Count: 138
[10]
  Population Apoptotic (%): 100%
  Population Fragmented Nuclei (%): 19%
  Population Healthy Nuclei (%): 79%
  Population Hoechst High Intensity Objects (%): 11%
  Population Membrane Permeable-Phenotype (%): 5%
  Population Mitochondria Different-Phenotype (%): 2%
  Population Mitotic Cells (%): 0%
  Population Normal (%): 89%
  Population Pyknosed Nuclei (%): 1%
  Population Tubulin-Different-Phenotype (%): 5%
  Total Cell Count: 100
[11]
  Population Apoptotic (%): 47%
  Population Fragmented Nuclei (%): 45%
  Population Healthy Nuclei (%): 43%
  Population Hoechst High Intensity Objects (%): 61%
  Population Membrane Permeable-Phenotype (%): 4%
  Population Mitochondria Different-Phenotype (%): 0%
  Population Mitotic Cells (%): 52%
  Population Normal (%): 38%
  Population Pyknosed Nuclei (%): 10%
  Population Tubulin-Different-Phenotype (%): 2%
  Total Cell Count: 2935
[12]
  Population Apoptotic (%): 100%
  Population Fragmented Nuclei (%): 28%
  Population Healthy Nuclei (%): 65%
  Population Hoechst High Intensity Objects (%): 25%
  Population Membrane Permeable-Phenotype (%): 15%
  Population Mitochondria Different-Phenotype (%): 9%
  Population Mitotic Cells (%): 0%
  Population Normal (%): 74%
  Population Pyknosed Nuclei (%): 6%
  Population Tubulin-Different-Phenotype (%): 81%
  Total Cell Count: 66
